These entries were drawn from the full list.
PGC1a Ac signal: compounds raising PGC1a acetylation signal, primary screen, PGC1a modulator project, cell-based, U2OS, AlphaScreen, signal-increasing mode. activation, % at 15.6 µM. overnight. AID 651723, 2012. hit rate 0.21% among 350,000;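 active means every replicate reaching activation of at least 50%, whatever the mean replicate activation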;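 further: hits raise the AlphaScreen acetylation signal above neutral controls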
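Test system: U2OS cells expressing flag-PGC1a plus GCN5; Amount: 7000 U2OS cells per well; Compound: single test concentration per compound; Incubation: compound overnight at 37 °C, each detection step 1 h RT; Signal: AlphaScreen lysate read.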
Numbers without * were called inactive.

`C/C(CC(=O)Nc1ccccc1Br)=N\NC(=O)C(=O)N1CCCC1` gave PGC1a Ac signal -43.9.
COc1cc(CCC(=O)Nc2cc(C)cc(C)c2)cc(OC)c1OC was read as PGC1a Ac signal -44.6.
For Cc1ccc(NC(=O)CN(C)S(=O)(=O)c2cccs2)c(Br)c1 the results were PGC1a Ac signal 58.9*.
Cc1cc(C(=O)OCC(=O)N(C)c2ccccc2)ccc1[N+](=O)[O-] was read as PGC1a Ac signal -52.4.
COc1cccc(-c2nn(-c3ccccc3)cc2CN(C)C(C)c2ccncn2)c1 (stereo unspecified) was read as PGC1a Ac signal -41.4.
Screening CCN(c1ccccc1)S(=O)(=O)c1ccc(OC)c(NC(=O)Cc2ccc(F)cc2)c1 returned PGC1a Ac signal -40.3.
CCCNC(=O)CN(C)C(=O)c1n[nH]c2ccccc12 was read as PGC1a Ac signal -42.6.
CC1=C(C(=O)OCc2ccc3c(c2)OCO3)C(c2ccccc2)NC(=O)N1 (stereo unspecified) was read as PGC1a Ac signal -55.5.
COc1ccc(C(=O)NC(=S)N(C)Cc2ccccc2)cc1Br was read as PGC1a Ac signal -49.2.
CCOc1ccc(S(=O)(=O)N(C)c2ccc(OCC(=O)N3c4ccc(C)cc4C4CN(C)CCC43)cc2)cc1 (stereo unspecified) was read as PGC1a Ac signal -75.1.
For COc1ccc(S(=O)(=O)N2CCOCC2)cc1NC(=O)CCNC(=O)c1ccc([N+](=O)[O-])cc1 the results were PGC1a Ac signal 419.4*.
O=C(NCc1ccco1)c1ccc(Cn2c(=O)c3ccccc3n(Cc3ccc(Cl)cc3)c2=O)cc1 was read as PGC1a Ac signal 87.8*.
For CCCOc1ccccc1C1C(C(=O)OC)=CN(C(C)C)C=C1C(=O)OC the results were PGC1a Ac signal -92.1.
Screening NCC[C@H]1CC[C@@H](NC(=O)C2CCCCC2)[C@@H](CO)O1 returned PGC1a Ac signal -55.8.
For C[C@H](CO)N1C[C@H](C)[C@@H](CN(C)Cc2ccc3c(c2)OCO3)Oc2cc(Br)ccc2S1(=O)=O the results were PGC1a Ac signal 50.6*.
`O=C(c1cc([N+](=O)[O-])ccc1N1CCCC1)N1CCCC1` gave PGC1a Ac signal -51.9.
For COc1ccc(C(=O)OCC(=O)NCc2ccc3c(c2)OCO3)cc1[N+](=O)[O-] the results were PGC1a Ac signal -45.6.
CSc1nc2c(c(=O)[nH]c(=O)n2C)n1Cc1ccccc1 was read as PGC1a Ac signal -43.1.
`COc1cccc(N2C(=O)CC(N3CCC(c4nc5ccccc5[nH]4)CC3)C2=O)c1` (stereo unspecified) gave PGC1a Ac signal 57.9*.
For N#Cc1ccc(-c2ccc([C@@H]3[C@@H]4CN(S(=O)(=O)c5ccc(-c6ccccc6)cc5)C[C@H]3N4)cc2)cc1 the results were PGC1a Ac signal -84.9.
`CN(C)S(=O)(=O)c1ccc(N2CCCC2)c(C(=O)NCc2cccc(C(F)(F)F)c2)c1` gave PGC1a Ac signal 92.5*.
Screening COC(=O)c1cc(C(=O)N2CCN(c3cccc(Cl)c3)CC2)cc([N+](=O)[O-])c1 returned PGC1a Ac signal 77.5*.
COc1ccc(CCn2c(-c3ccc(OC)cc3)nc3c(c(=O)c4ccccc4n3C)c2=O)cc1 was read as PGC1a Ac signal 109.0*.
`CC(C)NC(=O)N(C)C[C@H]1Oc2c(NS(=O)(=O)c3cn(C)cn3)cccc2C(=O)N([C@@H](C)CO)C[C@@H]1C` gave PGC1a Ac signal -44.5.
Screening Nc1ccc(N2CCCCC2)cc1N1CCCCC1 returned PGC1a Ac signal 53.6*.
`COC(=O)c1cc(CN2C(=O)c3ccccc3C2=O)c(O)c([N+](=O)[O-])c1` gave PGC1a Ac signal -40.2.
For COC(=O)[C@]1(Cc2ccccc2)N=C(c2ccc(OCCCO)cc2)O[C@@H]1c1ccccc1 the results were PGC1a Ac signal 77.2*.
Cc1ccccc1-c1ccc(C2[C@@H]3CN(S(=O)(=O)c4ccccc4C)C[C@H]2N3)cc1 (stereo partly specified) was read as PGC1a Ac signal 92.3*.
For O=C(c1ccc([N+](=O)[O-])s1)N1CCc2ccccc2C1 the results were PGC1a Ac signal -46.8.
Screening COC(=O)C1CCN(Cc2nnc(-c3ccccc3)o2)CC1 returned PGC1a Ac signal -46.9.
CN(Cc1ccccc1)C(=O)c1ccc2c(c1)NC(=O)C(N1CCOCC1)S2 (stereo unspecified) was read as PGC1a Ac signal -48.8.
For CCOC(=O)c1ccc(-c2c(-c3cc(OC)c(OC)c(OC)c3)noc2C)cc1F the results were PGC1a Ac signal 59.3*.
CC(C)C[C@H]1CNC(=S)N1CC1CCCN1C[C@H](Cc1ccccc1)N1C[C@H](Cc2ccc(O)cc2)N(CC2CCCCCC2)C1=S (stereo partly specified) was read as PGC1a Ac signal -50.6.
Screening Cc1ccc(-c2ccc3c(c2)O[C@@H](CN(C)C(=O)C2CCCCC2)[C@H](C)CN([C@H](C)CO)S3(=O)=O)cc1 returned PGC1a Ac signal -41.6.
Screening Cc1ccc(-c2ccc(/C=N/NC(=O)Cc3nnc(N)s3)o2)cc1Cl returned PGC1a Ac signal -43.5.
For CC(C)c1ccc(/C=N/n2nnnc2Nc2ccccc2)cc1 the results were PGC1a Ac signal -45.8.
C[C@@H]1CN([C@H](C)CO)C(=O)c2cc(C3=CCCCC3)cnc2O[C@@H]1CN(C)Cc1ccccc1 was read as PGC1a Ac signal -43.8.
CCCNC(=O)N(C)C[C@H]1Oc2cc(C#CC(C)C)ccc2S(=O)(=O)N([C@@H](C)CO)C[C@H]1C was read as PGC1a Ac signal -51.4.
`C[C@@H]1CN([C@@H](C)CO)C(=O)CCCn2nncc2CO[C@H]1CN(C)S(=O)(=O)c1ccc(Cl)cc1` gave PGC1a Ac signal -96.7.
Screening Cc1c(C(=O)N2CCN(c3ccccn3)CC2)sc2ncnc(N3CCN(c4ccccc4)CC3)c12 returned PGC1a Ac signal -40.3.
Screening COc1ccc(C2=NOC(C(=O)Nc3cccnc3)C2)cc1 (stereo unspecified) returned PGC1a Ac signal 63.5*.
Screening CC(C)C#Cc1cnc2c(c1)C(=O)N([C@H](C)CO)C[C@H](C)[C@H](CN(C)C(=O)CN1CCOCC1)O2 returned PGC1a Ac signal -57.7.
For C=C1C(=O)O[C@H]2[C@@H]1CC/C(CO)=C\CC[C@@]1(C)O[C@@H]21 the results were PGC1a Ac signal 61.1*.
CC(C)C#Cc1ccc2c(c1)O[C@@H](CN(C)C(=O)C1CC1)[C@@H](C)CN([C@@H](C)CO)S2(=O)=O was read as PGC1a Ac signal -48.4.
For NC(=O)c1sc2nc3c(c(-c4cccs4)c2c1N)CCCCC3 the results were PGC1a Ac signal -43.6.
`COc1cc(C=C(C(C)=O)C(C)=O)ccc1O` gave PGC1a Ac signal -40.4.
Screening Cn1ccc2cc(OCc3ccccc3)ccc21 returned PGC1a Ac signal 53.6*.
`COc1ccc(NC(=O)/C(Cl)=C(/Cl)S(=O)Cc2ccc(Cl)cc2)cn1` (stereo unspecified) gave PGC1a Ac signal -100.2.
`O=C(Nc1cccc(OC(F)(F)F)c1)c1ccc(-c2cccnc2)c2ccoc12` gave PGC1a Ac signal 58.7*.
For COC(=O)c1cccc2c1-c1ccccc1/C2=N/O the results were PGC1a Ac signal -75.4.
`CCC(=O)Nc1nnc(SCCOC)s1` gave PGC1a Ac signal -2.9.
For O=C(C[C@@H]1C=C[C@@H](NC(=O)Nc2ccc(C(F)(F)F)cc2)[C@H](CO)O1)NCc1ccccn1 the results were PGC1a Ac signal -43.5.
Screening COc1cc(-c2nnn(CC#N)n2)ccc1OCc1ccccc1 returned PGC1a Ac signal 211.6*.
Screening CN1CCN(CCP(=O)(c2ccccc2)c2ccccc2)CC1 returned PGC1a Ac signal -40.8.

Screening data (PubChem BioAssay)
